aDG glyco act = activators of alpha-DG glycosylation, primary screen, uHTS, Pro5-aDG cells, AlphaScreen; alpha-DG glycosylation AlphaScreen (IIH6); 0% Pro5, 100% B10-LARGE cell signal; activation, % at 10 µM; actives 0.22% (n = 360,000);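 active means activation of at least 8% versus controls, or a plate z-score of at least 8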;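 further: Pro5 are CHO cells carrying HIG-tagged alpha-DG that lacks glycosylation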
UPR CHOP act = activators of apoptotic CHOP UPR arm, primary screen, cell-based, CHO-CHOP luciferase reporter, luminescence, uHTS; actives 0.34% (n = 330,000); UPR activation; percent of tunicamycin response over DMSO baseline; activation, % at 10 µM;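 active means at 10 µM dose, activation of 40% or more, normalized to positive control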;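 further: 100% = tunicamycin at 10 µg/mL and 0% = DMSO alone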
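System: CHO-CHOP luciferase reporter cell line | Buffer or medium: F12 medium containing 10% fetal bovine serum | Doses: One dose, 10 µM in 0.5% DMSO | Times: 6 h compound exposure at 37 °C after overnight seeding | Signal: Luciferase luminescence | Read-out: % activation vs tunicamycin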
NR3A LBD binder = binders of NR3A ligand-binding domain, primary screen, biophysical, differential scanning fluorimetry, uHTS; actives 2.5% (n = 340,000); Tm shift relative to glycine control, % at 25 µM; NR3A LBD differential scanning fluorimetry, Tm shift; 0% = protein alone, 100% = glycine-bound protein;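 active means melting temperature shift of at least 10% of the positive control shift, at one fixed dose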
XBP1 UPR activ = activators of adaptive XBP1 UPR arm, primary screen, cell-based, CHO-XBP1 luciferase reporter, luminescence, uHTS; IRE1-XBP1 UPR activation; percent of tunicamycin response, DMSO as zero; activation, % at 20 µM; actives 0.33% (n = 330,000); AID 463104, 2010;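 active means versus positive control, 20 µM dose yields 30% or more activation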;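 further: 100% = tunicamycin at 10 µg/mL and 0% = DMSO only wells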
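Signal: luciferase luminescence; Assay system: CHO-XBP1 luciferase reporter cells; Amount: one thousand reporter cells per well; Dosing: 20 µM single concentration, DMSO 1%; Benchmarks: high control tunicamycin 10 µg/mL final, low control DMSO vehicle only; Schedule: 6 h compound exposure at 37 °C, 5% CO2; Evaluation: percent activation relative to tunicamycin reference.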
MPTP block = mitochondrial permeability transition pore inhibitors, primary screen, biochemical, isolated mouse mitochondria, absorbance. Ca2+ swelling absorbance, 30 min. inhibition, % at 10 µM. actives 1.4% (n = 360,000);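 active means inhibition of 50% or more, scaled per plate between neutral and stimulator controls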;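 further: 0% = DMSO wells given calcium and 100% = 1 mM EGTA wells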
CHOP inh = inhibitors of CHOP promoter induction, primary screen, cell-based, unfolded protein response, luciferase reporter | CHO-K1 CHOP-promoter luciferase, tunicamycin-induced, 15-18 h | AID 2732, 2010 | inhibition, % at 10 µM | actives 3.8% (n = 220,000);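 active means compounds that reduced the stress-induced luciferase reporter signal by more than about 70% of percent inhibition, limit read from the data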;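 further: 0% = tunicamycin plus vehicle and 100% = wells without tunicamycin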
* marks the source's active call; other numbers are inactive results; / = no result shown. The list is not random: actives were taken first. Their share in the collection is about 5.6%.

SMILES | aDG glyco act | UPR CHOP act | NR3A LBD binder | XBP1 UPR activ | MPTP block | CHOP inh
COc1ccc(NC(C)C(=O)Nc2cccc(S(=O)(=O)N3CCOCC3)c2)cc1OC (centres undefined) | 0 | 0 | -1 | 0 | 2 | /
COc1ccccc1NS(=O)(=O)c1ccc(C(=O)NCC(c2cccs2)N2CCOCC2)cc1 (centres undefined) | 1 | 2 | -2 | -4 | 0 | /
CCc1ccc2c(c1)C(c1ccc(N3CCOCC3)cc1)=NNC(c1ccncc1)=N2 | 0 | -1 | 2 | 0 | -1 | 16
CCC(=O)OCCNc1cc(Sc2nc3ccccc3[nH]2)c2nonc2c1[N+](=O)[O-] | 0 | / | -10 | / | 2 | 109*
O=C(Nc1scc(-c2ccccc2)c1C(=O)O)c1ccccc1F | 0 | 4 | 0 | -2 | 0 | /
CCOC(=O)c1nnn(-c2nc(N3CCCC3)nc(N3CCCC3)n2)c1-c1ccccc1 | 0 | -1 | -2 | 2 | 7 | 89*
CCN(CCNCC(O)COCc1ccc(Cl)cc1)c1cccc(C)c1 (centres undefined) | 0 | 1 | 0 | 1 | 42 | 83*
N=c1n(CC(=O)c2ccc([N+](=O)[O-])cc2)c2ccccc2n1Cc1ccccc1Cl | 1 | / | -4 | / | 4 | 35
COc1ccccc1N(CC(=O)NCc1ccccc1C)S(=O)(=O)c1ccc(C)cc1 | 0 | -2 | -3 | -2 | 1 | /
O=C(Nc1cccc(NC(=O)c2ncn[nH]2)c1)c1cccc(Cl)c1 | 1 | -1 | 12* | 0 | 0 | 18
Cc1cc(C(=O)NN=Cc2ccc(-c3ccc(F)cc3)o2)c(C)o1 | 0 | 0 | 16* | -1 | 1 | /
CCCOc1ccc(NC(=O)CC2C(=O)N(CC)C(=S)N2Cc2cccs2)cc1 (centres undefined) | 0 | -1 | -1 | 0 | -1 | 93*
Cc1cccc(NC(=O)Cn2c(O)c(N=NC(N)=S)c3ccccc32)c1 | 0 | 3 | -3 | -2 | 2 | 94*
CCOC(=O)c1cocc1C(=O)O | 0 | / | 1 | / | -1 | /
CCCCn1c(=O)[nH]c(=O)c2c1nc(-c1ccc(OC)c(Br)c1)n2CC(C)C | 0 | 1 | 1 | 3 | 1 | /
CC(C)CCNc1ncnc2c1nnn2Cc1ccccc1Cl | 0 | 1 | 0 | -1 | 2 | 79*
Cc1nc(SCc2ccc(Cl)cc2)ncc1C(=O)O | 0 | -1 | 3 | -3 | -5 | 16
COc1ccc(O)c(-c2cc(-c3ccccc3[N+](=O)[O-])[nH]n2)c1 | 0 | 6 | -4 | 1 | 2 | -11
COc1ccc(-c2sc3cc(OC)c(OC)cc3c2-c2ccc(O)cc2)cc1 | 0 | 0 | 3 | 6 | -1 | /
COc1cccc(C(=O)N2CCN(Cc3ccccc3C(F)(F)F)CC2)c1 | 1 | 0 | -1 | -1 | -2 | 71*
CSc1nc2ccc3nc(NC(=O)c4cccs4)sc3c2s1 | 0 | 4 | 28* | 11 | 2 | -23
C=C(C)CN=C1NN=C(c2cc(C)n(-c3ccc(C)cc3)c2C)CS1 | 0 | 4 | -1 | -1 | 5 | 74*
CCCCCCCC/C=C\CCCCCCCC(=O)NCCc1ccc(O)c(O)c1 | 0 | 148* | -1 | 17 | 6 | -11
Cc1ccc(NC(=O)c2cc(-c3cc(C)c(C)cc3O)n[nH]2)cc1C | 0 | 2 | 33* | -1 | 6 | /
CC(=O)c1cccc(NC(=O)CSCc2ccc(Br)cc2)c1 | 0 | 0 | 23* | 0 | -17 | 13
SMILES | aDG glyco act | UPR CHOP act | NR3A LBD binder | XBP1 UPR activ | MPTP block | CHOP inh
Cc1cc(/C=C2\Cc3ccccc3C2=O)c(C)n1-c1ccccc1 | 0 | -6 | 1 | -8 | 2 | 89*
CSc1ccc(/C=N/NC(=O)CNc2ccc3ccccc3c2)cc1 | 0 | -1 | 21* | 0 | -1 | 10
O=C(CSCc1ccc(Cl)cc1)N/N=C/c1ccccc1 | 0 | -1 | -6 | 0 | -1 | -10
C=CCn1c(=O)c2c3c(sc2n2c(Nc4ccc(OC)cc4)nnc12)CCCC3 | 0 | 2 | -3 | 4 | -1 | 12
COc1ccc(NC(C)=O)cc1NC(=O)CN1CCN(S(=O)(=O)c2ccc(C(C)C)cc2)CC1 | 0 | -3 | -5 | -2 | 1 | 73*
Cc1c(Cl)cccc1NC(=S)NCc1ccc(F)cc1 | 0 | 2 | -4 | -5 | 9 | /
COc1cccc(NC(=O)c2cccc(N3C(=O)C4C5C=CC(C5)C4C3=O)c2)c1 (centres undefined) | 0 | 1 | -1 | -2 | 0 | /
CCOc1cc(/C=N/NC(=O)c2cccnc2)cc(Br)c1OCC(N)=O | 0 | -1 | -3 | 1 | -1 | 14
CCNC(=S)N1CCN(c2nc(-c3cccc(OC)c3)cs2)CC1 | 0 | 0 | 19* | -5 | 2 | /
Nc1ccc(-c2cnc[nH]2)cc1[N+](=O)[O-] | 0 | 2 | 3 | 1 | 3 | -13
C[n+]1c(-c2ccccc2)cc2c(=Cc3ccc([N+](=O)[O-])cc3)c3ccccc3n21 | -1 | / | 14* | / | -3 | /
COc1ccc2nc3n(c(=O)c2c1)-c1cc(Cl)ccc1C(=O)NC3Cc1ccccc1 (centres undefined) | / | 0 | / | 5 | / | /
COc1ccc(CN(CC(=O)NCC2CCCO2)C(=O)CCC(=O)Nc2nccs2)cc1 (centres undefined) | 0 | 0 | -1 | -1 | -2 | /
O=C(COC(=O)c1cccc(NS(=O)(=O)/C=C/c2ccccc2)c1)Nc1ccccc1OC(F)F | 0 | 1 | 19* | -2 | 6 | 37
O=C1NC[C@@H](CCCCN2C[C@H](Cc3ccc(O)cc3)N(Cc3ccccc3)C(=O)C2=O)N(CCC2CCCCC2)C1=O | 0 | / | / | / | -2 | /
COc1cc(OC)cc(C(=O)NNC(=O)CN2C(=O)NC(C)(c3ccc(C)cc3)C2=O)c1 (centres undefined) | 0 | 0 | 1 | -1 | -2 | /
Cc1cc(Nc2ccc(Cl)cc2)n(-c2cccc(Cl)c2)n1 | 0 | -2 | -6 | 0 | 35 | 72*
COc1cccc(C=Nc2cc(C(C)C)c(O)cc2C)c1O | 0 | / | -4 | / | 1 | /
O=C(Nc1ccc(N2CCCC2)cc1)C(Cl)c1ccccc1 (centres undefined) | 0 | 6 | -4 | -1 | -5 | 78*

Screening data: PubChem, several laboratories
